*1 amine or outer side, *2 acyl side, *3 side chain or, on linkers, in order; H or OH if unused. Where a SMILES comes first, the peptide text is derived from it. Side-chain parts run from the residue outwards. The star is where a group is joined. Mycophenolyl = COc1c(C)c2c(c(O)c1C/C=C(\C)CCC(=O)*)C(=O)OC2; γGlu = O=C(O)[C@H](CCC(=O)[*:2])N[*:1]; 12Ado = NCCCCCCCCCCCC(=O)O; Ahx = NCCCCCC(=O)O
Target: Glucagon-like peptide 1 receptor (Homo sapiens, UniProt P43220)
Assay: Agonist activity at human GLP1 receptor expressed in HEK293 cells assessed as increase in cAMP level after 30 mins by HTRF method
Type: functional, cell-based
Procedure, shortened: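 HEK293 cells stably expressing human GLP-1 receptor, thawed, suspended in DMEM with 20 mM HEPES, 2 mM L-Glu, 0.5% FBS, 1% pen-strep. Compounds dissolved in DMSO, diluted in assay buffer to 1 × 10−13–1 × 10−6 M final, 30 min at 37 °C in 5% CO2. cAMP read by HTRF. EC50 as means ± SD of three individual experiments, n = 3.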

Chain of Glucagon-like peptide 1 receptor (P43220 whole entry): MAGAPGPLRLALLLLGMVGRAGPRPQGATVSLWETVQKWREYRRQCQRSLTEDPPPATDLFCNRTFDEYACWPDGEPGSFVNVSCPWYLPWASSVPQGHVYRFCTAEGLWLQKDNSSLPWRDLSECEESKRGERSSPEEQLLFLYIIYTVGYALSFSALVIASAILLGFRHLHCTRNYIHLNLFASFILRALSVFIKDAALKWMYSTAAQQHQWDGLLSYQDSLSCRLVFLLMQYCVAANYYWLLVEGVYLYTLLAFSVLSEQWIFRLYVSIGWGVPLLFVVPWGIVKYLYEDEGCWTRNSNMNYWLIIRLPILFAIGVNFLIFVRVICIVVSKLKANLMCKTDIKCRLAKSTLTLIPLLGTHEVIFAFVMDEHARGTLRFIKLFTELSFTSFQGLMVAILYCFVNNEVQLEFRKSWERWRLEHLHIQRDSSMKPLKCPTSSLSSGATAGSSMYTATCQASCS

Compound | EC50 [nM]
H-HGEGTYTNDVTEYLEEEAAKEFIEWLIKGK-OH | 5.4
CC[C@H](C)[C@H](NC(=O)[C@H](CC(C)C)NC(=O)[C@H](Cc1c[nH]c2ccccc12)NC(=O)[C@H](CCC(=O)O)NC(=O)[C@@H](NC(=O)[C@H](Cc1ccccc1)NC(=O)[C@H](CCC(=O)O)NC(=O)[C@H](CCCCN)NC(=O)[C@H](C)NC(=O)[C@H](C)NC(=O)[C@H](CCC(=O)O)NC(=O)[C@H](CCC(=O)O)NC(=O)[C@H](CCC(=O)O)NC(=O)[C@H](CC(C)C)NC(=O)[C@H](Cc1ccc(O)cc1)NC(=O)[C@H](CCC(=O)O)NC(=O)[C@@H](NC(=O)[C@@H](NC(=O)[C@H](CC(=O)O)NC(=O)[C@H](CC(N)=O)NC(=O)[C@@H](NC(=O)[C@H](Cc1ccc(O)cc1)NC(=O)[C@@H](NC(=O)CNC(=O)[C@H](CCC(=O)O)NC(=O)CNC(=O)[C@@H](N)Cc1cnc[nH]1)[C@@H](C)O)[C@@H](C)O)C(C)C)[C@@H](C)O)[C@@H](C)CC)C(=O)N[C@@H](CCCCNC(=O)CC[C@H](NC(=O)CCCCCCCCCCCNC(=O)CC/C(C)=C/Cc1c(O)c2c(c(C)c1OC)COC2=O)C(=O)O)C(=O)NCC(=O)N[C@@H](CCCCN)C(=O)O (H-HGEGTYTNDVTEYLEEEAAKEFIEWLIK([γGlu-12Ado-Mycophenolyl])GK-OH) | 16.3
CC[C@H](C)[C@H](NC(=O)[C@H](CC(C)C)NC(=O)[C@H](Cc1c[nH]c2ccccc12)NC(=O)[C@H](CCC(=O)O)NC(=O)[C@@H](NC(=O)[C@H](Cc1ccccc1)NC(=O)[C@H](CCC(=O)O)NC(=O)[C@H](CCCCN)NC(=O)[C@H](C)NC(=O)[C@H](C)NC(=O)[C@H](CCC(=O)O)NC(=O)[C@H](CCC(=O)O)NC(=O)[C@H](CCC(=O)O)NC(=O)[C@H](CC(C)C)NC(=O)[C@H](Cc1ccc(O)cc1)NC(=O)[C@H](CCC(=O)O)NC(=O)[C@@H](NC(=O)[C@@H](NC(=O)[C@H](CC(=O)O)NC(=O)[C@H](CC(N)=O)NC(=O)[C@@H](NC(=O)[C@H](Cc1ccc(O)cc1)NC(=O)[C@@H](NC(=O)CNC(=O)[C@H](CCC(=O)O)NC(=O)CNC(=O)[C@@H](N)Cc1cnc[nH]1)[C@@H](C)O)[C@@H](C)O)C(C)C)[C@@H](C)O)[C@@H](C)CC)C(=O)N[C@@H](CCCCNC(=O)CC[C@H](NC(=O)CCCCCNC(=O)CC/C(C)=C/Cc1c(O)c2c(c(C)c1OC)COC2=O)C(=O)O)C(=O)NCC(=O)N[C@@H](CCCCN)C(=O)O (H-HGEGTYTNDVTEYLEEEAAKEFIEWLIK([γGlu-Ahx-Mycophenolyl])GK-OH) | 11.8

Next, values leading:

EC50 [nM] | Compound
16.8 | CC[C@H](C)[C@H](NC(=O)[C@H](CC(C)C)NC(=O)[C@H](Cc1c[nH]c2ccccc12)NC(=O)[C@H](CCC(=O)O)NC(=O)[C@@H](NC(=O)[C@H](Cc1ccccc1)NC(=O)[C@H](CCC(=O)O)NC(=O)[C@H](CCCCN)NC(=O)[C@H](C)NC(=O)[C@H](C)NC(=O)[C@H](CCC(=O)O)NC(=O)[C@H](CCC(=O)O)NC(=O)[C@H](CCC(=O)O)NC(=O)[C@H](CC(C)C)NC(=O)[C@H](Cc1ccc(O)cc1)NC(=O)[C@H](CCC(=O)O)NC(=O)[C@@H](NC(=O)[C@@H](NC(=O)[C@H](CC(=O)O)NC(=O)[C@H](CC(N)=O)NC(=O)[C@@H](NC(=O)[C@H](Cc1ccc(O)cc1)NC(=O)[C@@H](NC(=O)CNC(=O)[C@H](CCC(=O)O)NC(=O)CNC(=O)[C@@H](N)Cc1cnc[nH]1)[C@@H](C)O)[C@@H](C)O)C(C)C)[C@@H](C)O)[C@@H](C)CC)C(=O)N[C@@H](CCCCN)C(=O)NCC(=O)N[C@@H](CCCCNC(=O)CC[C@H](NC(=O)CCCCCNC(=O)CC/C(C)=C/Cc1c(O)c2c(c(C)c1OC)COC2=O)C(=O)O)C(=O)O (H-HGEGTYTNDVTEYLEEEAAKEFIEWLIKGK([γGlu-Ahx-Mycophenolyl])-OH)
23.5 | CC[C@H](C)[C@H](NC(=O)[C@H](CC(C)C)NC(=O)[C@H](Cc1c[nH]c2ccccc12)NC(=O)[C@H](CCC(=O)O)NC(=O)[C@@H](NC(=O)[C@H](Cc1ccccc1)NC(=O)[C@H](CCC(=O)O)NC(=O)[C@H](CCCCN)NC(=O)[C@H](C)NC(=O)[C@H](C)NC(=O)[C@H](CCC(=O)O)NC(=O)[C@H](CCC(=O)O)NC(=O)[C@H](CCC(=O)O)NC(=O)[C@H](CC(C)C)NC(=O)[C@H](Cc1ccc(O)cc1)NC(=O)[C@H](CCC(=O)O)NC(=O)[C@@H](NC(=O)[C@@H](NC(=O)[C@H](CC(=O)O)NC(=O)[C@H](CC(N)=O)NC(=O)[C@@H](NC(=O)[C@H](Cc1ccc(O)cc1)NC(=O)[C@@H](NC(=O)CNC(=O)[C@H](CCC(=O)O)NC(=O)CNC(=O)[C@@H](N)Cc1cnc[nH]1)[C@@H](C)O)[C@@H](C)O)C(C)C)[C@@H](C)O)[C@@H](C)CC)C(=O)N[C@@H](CCCCN)C(=O)NCC(=O)N[C@@H](CCCCNC(=O)CC[C@H](NC(=O)CCCCCCCCCCCNC(=O)CC/C(C)=C/Cc1c(O)c2c(c(C)c1OC)COC2=O)C(=O)O)C(=O)O (H-HGEGTYTNDVTEYLEEEAAKEFIEWLIKGK([γGlu-12Ado-Mycophenolyl])-OH)
6.9 | CC[C@H](C)[C@H](NC(=O)[C@H](CC(C)C)NC(=O)[C@H](Cc1c[nH]c2ccccc12)NC(=O)[C@H](CCC(=O)O)NC(=O)[C@@H](NC(=O)[C@H](Cc1ccccc1)NC(=O)[C@H](CCC(=O)O)NC(=O)[C@H](CCCCNC(=O)CC[C@H](NC(=O)CCCCCNC(=O)CC/C(C)=C/Cc1c(O)c2c(c(C)c1OC)COC2=O)C(=O)O)NC(=O)[C@H](C)NC(=O)[C@H](C)NC(=O)[C@H](CCC(=O)O)NC(=O)[C@H](CCC(=O)O)NC(=O)[C@H](CCC(=O)O)NC(=O)[C@H](CC(C)C)NC(=O)[C@H](Cc1ccc(O)cc1)NC(=O)[C@H](CCC(=O)O)NC(=O)[C@@H](NC(=O)[C@@H](NC(=O)[C@H](CC(=O)O)NC(=O)[C@H](CC(N)=O)NC(=O)[C@@H](NC(=O)[C@H](Cc1ccc(O)cc1)NC(=O)[C@@H](NC(=O)CNC(=O)[C@H](CCC(=O)O)NC(=O)CNC(=O)[C@@H](N)Cc1cnc[nH]1)[C@@H](C)O)[C@@H](C)O)C(C)C)[C@@H](C)O)[C@@H](C)CC)C(=O)N[C@@H](CCCCN)C(=O)NCC(=O)N[C@@H](CCCCN)C(=O)O (H-HGEGTYTNDVTEYLEEEAAK([γGlu-Ahx-Mycophenolyl])EFIEWLIKGK-OH)
7.3 | CC[C@H](C)[C@H](NC(=O)[C@H](CC(C)C)NC(=O)[C@H](Cc1c[nH]c2ccccc12)NC(=O)[C@H](CCC(=O)O)NC(=O)[C@@H](NC(=O)[C@H](Cc1ccccc1)NC(=O)[C@H](CCC(=O)O)NC(=O)[C@H](CCCCNC(=O)CC[C@H](NC(=O)CCCCCCCCCCCNC(=O)CC/C(C)=C/Cc1c(O)c2c(c(C)c1OC)COC2=O)C(=O)O)NC(=O)[C@H](C)NC(=O)[C@H](C)NC(=O)[C@H](CCC(=O)O)NC(=O)[C@H](CCC(=O)O)NC(=O)[C@H](CCC(=O)O)NC(=O)[C@H](CC(C)C)NC(=O)[C@H](Cc1ccc(O)cc1)NC(=O)[C@H](CCC(=O)O)NC(=O)[C@@H](NC(=O)[C@@H](NC(=O)[C@H](CC(=O)O)NC(=O)[C@H](CC(N)=O)NC(=O)[C@@H](NC(=O)[C@H](Cc1ccc(O)cc1)NC(=O)[C@@H](NC(=O)CNC(=O)[C@H](CCC(=O)O)NC(=O)CNC(=O)[C@@H](N)Cc1cnc[nH]1)[C@@H](C)O)[C@@H](C)O)C(C)C)[C@@H](C)O)[C@@H](C)CC)C(=O)N[C@@H](CCCCN)C(=O)NCC(=O)N[C@@H](CCCCN)C(=O)O (H-HGEGTYTNDVTEYLEEEAAK([γGlu-12Ado-Mycophenolyl])EFIEWLIKGK-OH)

Reference: ChEMBL document CHEMBL4257467, “Synthesis and pharmaceutical characterization of site specific mycophenolic acid-modified Xenopus glucagon-like peptide-1 analogs” (Medchemcomm, 2018)
